Data set [1] is described as follows: Aqueous solubility of the compound in pH 7.4 phosphate buffered saline. The data set is classed as physicochemical. An outline of the steps:
(§1)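 In vitro DMPK measurements performed by an external DMPK group. Aqueous solubility measured in pH 7.4 PBS buffer. Protein binding measured in human plasma.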

Data set [2] has as its system Plasmodium falciparum. Put plainly: Antimalarial activity against chloroquine-resistant Plasmodium falciparum W2 measured after 48 hrs by SYBR green1 dye based fluorescence assay. The data set is classed as functional, organism-based. Particulars: W2, 48 h.
The nature of data set [3]: Therapeutic index, ratio of IC50 for human HepG2 cells to IC50 for chloroquine-sensitive Plasmodium falciparum 3D7.
Data set [4] concerns Plasmodium falciparum. Put plainly: Antimalarial activity against chloroquine-resistant Plasmodium falciparum TM90C2B harboring Y268S mutant measured after 48 hrs by SYBR green1 dye based fluorescence assay. The data set is classed as functional, organism-based.
In data set [5] the test system is Plasmodium falciparum. Nature of the data set: Antimalarial activity against chloroquine-sensitive Plasmodium falciparum 3D7 measured after 48 hrs by SYBR green1 dye based fluorescence assay. The data set is classed as functional, organism-based. The note with it: 3D7, 48 h.
The nature of data set [6]: Inhibition of recombinant Plasmodium falciparum NDH2 expressed in Escherichia coli using NADH as substrate.
The next data set has as its system HepG2. Nature of the data set: Cytotoxicity against human HepG2 cells after 24 hrs by MTT assay. The data set is classed as cell-based. The note with it: HepG2, 24 h.
The nature of data set [7]: Inhibition of Plasmodium falciparum cytochrome bc1 complex using cytochrome-c as substrate and decylubiquinol as donor by spectrophotometric method.
Data set [8] has as its system Plasmodium falciparum. Put plainly: Antimalarial activity against Plasmodium falciparum TX13 expressing yeast dihydroorotate dehydrogenase at >1000 nM. The data set is classed as functional, organism-based.
Data set [9] in a line: Protein binding in human plasma. The data set is classed as ADME, cell-free. Particulars: read-out: PPB. An outline of the steps: as §1

In brackets after ≈: the same amount, converted by molar mass. Activity calls are given as the source filed them. The calls are words filed in the database; no cut-off is given here. Bounds are passed on as bounds.

The values that follow come from ChEMBL document CHEMBL4325926, “Potent Antimalarial 2-Pyrazolyl Quinolone bc 1 (Qi) Inhibitors with Improved Drug-like Properties” (ACS Med Chem Lett, 2018).

The term solubility denotes how much of the substance goes into solution per volume. Read a low solubility as a poorly soluble substance. Usually IC50 stands for the concentration needed to halve the response being measured. As for `Cc1c(-c2ccn(Cc3ccc(OC(F)(F)F)cc3)n2)[nH]c2ccccc2c1=O`, the concentration in solution in [1] (solubility) came to 0.4 µM (≈ 0.16 µg/mL). Moreover, the IC50 in the data set with Plasmodium falciparum [2] came to 49 nM; in the data set on Plasmodium falciparum [4], 300 nM; with Plasmodium falciparum [5], 270 nM; in data set [6], 68 nM; with HepG2, 21200 nM. Further, the selectivity ratio in data set [3] worked out at 79.

Consider `O=C1C(O)=C([C@H]2CC[C@H](c3ccc(Cl)cc3)CC2)C(=O)c2ccccc21` [ATOVAQUONE], for which the IC50 with Plasmodium falciparum [2] was determined as 0.3 nM; in [6], 10000 nM.

Turning to `CCOC(=O)c1c(-c2cnn(Cc3ccc(OC(F)(F)F)cc3)c2)[nH]c2ccccc2c1=O`, the IC50 in the data set on Plasmodium falciparum [5] is 89 nM.

As for `Cc1c(-c2cnn(Cc3ccc(OC(F)(F)F)cc3)c2)[nH]c2cc(C(F)(F)F)ccc2c1=O`, in the data set on Plasmodium falciparum [5], half-maximal inhibition (IC50) was put at 810 nM.

With `Cc1c(-c2ccc(-c3cnn(CCN4CCOCC4)c3)nc2)[nH]c2ccccc2c1=O`, the IC50 in the data set with Plasmodium falciparum [5] is above 1000 nM.

In data set [1], `CCc1c(-c2cnn(Cc3ccc(OC(F)(F)F)cc3)c2)[nH]c2ccccc2c1=O` came in with a solubility of 0.2 µM (≈ 0.0827 µg/mL). Besides, the selectivity ratio in data set [3] was 219. In addition, the IC50 in the data set with Plasmodium falciparum [5] was 88 nM; in the data set with HepG2, 19300 nM.

For `COc1ccc2c(=O)c(C)c(-c3cnn(Cc4ccc(OC(F)(F)F)cc4)c3)[nH]c2c1`, the IC50 was 0.75 nM in data set [7]; 15 nM in the data set on Plasmodium falciparum [2]; 500 nM with Plasmodium falciparum [4]; 33 nM with Plasmodium falciparum [5]; 1000 nM in data set [6]; 11000 nM in the data set on HepG2. The same compound yielded a solubility in [1] of 0.3 µM (≈ 0.129 µg/mL). In addition, the selectivity ratio in [3] is 333.

In turn, `Cc1c(-c2cnn(Cc3ccc(OC(F)(F)F)cc3)c2)[nH]c2cc(F)ccc2c1=O` came in with an IC50 in the data set on Plasmodium falciparum [5] of 80 nM.

`O=c1cc(-c2cnn(Cc3ccc(C(F)(F)F)nc3)c2)[nH]c2ccccc12`: the IC50 in the data set with Plasmodium falciparum [5] is 580 nM.

Take `CC/C(=C(\c1ccccc1)c1ccc(OCCN(C)C)cc1)c1ccccc1` [TAMOXIFEN]: the IC50 with HepG2 stood at 12000 nM.

As to `CC(C)c1c(-c2cnn(Cc3ccc(OC(F)(F)F)cc3)c2)[nH]c2ccccc2c1=O`, the midpoint of inhibition in the data set with Plasmodium falciparum [5], the IC50, lay at 299 nM.

In the data set on Plasmodium falciparum [5], `COc1ccc2c(=O)cc(-c3ccn(Cc4ccc(OC(F)(F)F)cc4)n3)[nH]c2c1` returned an IC50 of 541 nM.

With `O=c1cc(-c2cnn(Cc3ccc(F)cc3)c2)[nH]c2ccccc12`, the IC50 in the data set with Plasmodium falciparum [5] was found to be 160 nM.

For the compound `COc1ccc2c(=O)c(Cl)c(-c3cnn(Cc4ccc(OC(F)(F)F)cc4)c3)[nH]c2c1`, the IC50 was found to be 11 nM with Plasmodium falciparum [2], 110 nM with Plasmodium falciparum [4] and 91 nM in the data set with Plasmodium falciparum [5]. In the data set on Plasmodium falciparum [8], the result was inactive.

In the data set with Plasmodium falciparum [5], `Cc1c(-c2cnn(Cc3ccc(OC(F)(F)F)cc3)c2)[nH]c2ccc(F)cc2c1=O` showed an IC50 of 54 nM.

Consider `Cc1c(-c2cnn(CCc3ccc(OC(F)(F)F)cc3)c2)[nH]c2ccccc2c1=O`, for which the half-maximal inhibitory concentration (IC50) in the data set on Plasmodium falciparum [5] is above 1000 nM.

`Cc1c(-c2ccc(-c3cnn(CCN4CCOCC4)c3)cc2)[nH]c2ccccc2c1=O` gave an IC50 in the data set with Plasmodium falciparum [5] above 1000 nM.

For the compound `Cc1c(-c2cnn(Cc3ccc(OC(F)(F)F)cc3)c2)[nH]c2ccc(Cl)cc2c1=O`, the midpoint of inhibition in the data set on Plasmodium falciparum [5], the IC50, lay at 110 nM.

In turn, `O=c1cc(-c2cnn(Cc3ccc(OC(F)(F)F)cc3)c2)[nH]c2ccccc12` came in with an IC50 in the data set on Plasmodium falciparum [5] of 74 nM.

For `O=c1c(Cl)c(-c2cnn(Cc3ccc(OC(F)(F)F)cc3)c2)[nH]c2ccccc12`, in data set [1], the solubility came to 0.01 µM (≈ 0.0042 µg/mL). Further, the IC50 in the data set on Plasmodium falciparum [2] came out at 14 nM; with Plasmodium falciparum [5] it was 166 nM; with HepG2, 28400 nM. Also, in [3], the selectivity ratio stood at 171. Also, in [9], the fraction unbound is below 0.001.

In [1], `Cc1c(-c2ccc(Cc3ccc(OC(F)(F)F)cc3)cc2)[nH]c2ccccc2c1=O` showed a solubility of 0.03 µM (≈ 0.0123 µg/mL).

Consider `C=C(C)[C@H]1Cc2c(ccc3c2O[C@@H]2COc4cc(OC)c(OC)cc4[C@@H]2C3=O)O1` [ROTENONE], for which half-maximal inhibition in the data set with HepG2 (IC50) was put at 1520 nM.

In the data set with Plasmodium falciparum [5], `Cc1c(-c2cnn(Cc3ccc(OC(F)(F)F)cc3)c2)[nH]c2cc(Cl)ccc2c1=O` yielded an IC50 of 50 nM.

`COc1ccc2c(=O)c(Cl)c(-c3ccn(Cc4ccc(OC(F)(F)F)cc4)n3)[nH]c2c1` registered an IC50 in the data set on Plasmodium falciparum [5] of 376 nM.

On to `COc1ccc2c(=O)cc(-c3cnn(Cc4ccc(OC(F)(F)F)cc4)c3)[nH]c2c1`, for which half-maximal inhibition with Plasmodium falciparum [5] (IC50) required 419 nM.

Take `O=c1cc(-c2cnn(CCN3CCOCC3)c2)[nH]c2ccccc12`: the IC50 in the data set on Plasmodium falciparum [5] was 690 nM.

For the compound `Cc1c(-c2cnn(Cc3ccc(OC(F)(F)F)cc3)c2)[nH]c2ccccc2c1=O`, in data set [1], the concentration in solution (solubility) was 0.1 µM (≈ 0.0399 µg/mL). Moreover, the IC50 with Plasmodium falciparum [2] was determined as 33 nM; with Plasmodium falciparum [5] it was 100 nM; in data set [6] it was 837 nM; with HepG2 it was 13000 nM. In addition, in [3], the selectivity ratio is 130.
